Measured values gathered from unrelated publications.
Cell line: HCT-116
Read-out: cell growth or viability

Structure (SMILES)	method	time	IC50
CSc1nc(/N=C/c2cc(C)ccc2O)n(-c2ccc(C(=O)O)cc2)n1	MTT		43.9 µM
O=C(NC(=S)NC1CCCCC1)c1ccc2ccccc2c1		48 h	4.62 µM
CC1=C(O)C(=O)C=C2C1=CC=C1[C@@]2(C)CC[C@@]2(C)[C@@H]3C[C@](C)(C(=O)OCCCn4ccc5ccccc54)CC[C@]3(C)CC[C@]12C	MTT	48 h	2.75 µM
COc1cc(Nc2nccc(-c3cnn4nc(OC)ccc34)n2)cc(C(F)(F)F)c1	ATP luminescence		0.55 µM
CC[C@]1(O)C[C@H]2CN(CCc3c([nH]c4ccccc34)[C@@](C(=O)OC)(c3cc4c(cc3OC)N(C=O)[C@H]3[C@@](O)(C(=O)OC)[C@H](OC(C)=O)[C@]5(CC)C=CCN6CC[C@]43[C@@H]65)C2)C1	fluorescence	72 h	0.0017 µM
O=c1ccc2ccc(O)c(CO)c2o1	MTT	36 h	> 20 µM
COc1cccc2c1C(=O)c1c(O)c3c(c(O)c1C2=O)C[C@@](O)(C(=O)CO)C[C@@H]3O[C@H]1C[C@H](N)[C@H](O)[C@H](C)O1	SRB		0.11 µM
CC(=O)Oc1ccc2ccc(=O)oc2c1CBr	MTT	36 h	> 20 µM
COc1ccc(NC(=O)Nc2ccc(OCc3nccc(OCC(F)(F)F)c3C)cc2)cc1	MTT	72 h	19.2 µM
COc1cc(/C=N/c2nc(SC)nn2-c2ccc(C(=O)O)cc2)ccc1O	MTT		61.1 µM
O=C(Nc1nnc(-c2cc3ccccc3[nH]2)s1)c1cc2c([nH]c3ccccc32)c(-c2ccccc2)n1	MTT	72 h	5.12 µM
O=C(NC(=S)NCc1ccc(CNC(=S)NC(=O)c2ccc3ccccc3c2)cc1)c1ccc2ccccc2c1		48 h	1.35 µM
COc1cc(-c2nc(C(=O)Nc3nnc(-c4cc5ccccc5n4C)s3)cc3c2[nH]c2ccccc23)cc(OC)c1OC	MTT	72 h	6.11 µM
CC(C)[C@H](N)c1nc2cc(-c3ccncc3F)sc2c(=O)[nH]1	MTT		0.158 µM
O=C(NC(=S)Nc1ccc([N+](=O)[O-])cc1)c1ccc2ccccc2c1		48 h	6.09 µM
O=C1Nc2c(C(F)(F)F)cccc2[C@@]1(c1ccc(O)cc1)c1ccc(OC(F)(F)F)cc1	resazurin	7 days	0.093 µM
Cc1c(OCC(F)(F)F)ccnc1COc1ccc(NC(=O)Nc2ccc(Cl)cc2)cc1	MTT	72 h	3.9 µM
COc1cc([C@@H]2c3cc4c(cc3[C@@H](O[C@@H]3O[C@@H]5CO[C@@H](C)O[C@H]5[C@H](O)[C@H]3O)[C@H]3COC(=O)[C@H]23)OCO4)cc(OC)c1O	MTS	72 h	19.3 µM
c1ccc(C[n+]2cn(COC3CCCCC3)c3ccccc32)cc1	MTT	72 h	44.2 µM
COc1c(C)cnc(COc2ccc(NC(=O)Nc3ccc(F)cc3)cc2)c1C	MTT	72 h	12.7 µM
COc1ccc2oc(=O)cc(CCl)c2c1	MTT	36 h	> 20 µM
CS(=O)(=O)c1nc(N)n(-c2ccc(C(=O)O)cc2)n1	MTT		48.5 µM
COC(=O)/C=C1\S/C(=N\C(=O)c2ccc3ccccc3c2)N(C2CCCCC2)C1=O		48 h	12.2 µM

Structure (SMILES)	method	time	IC50
Cc1cc(C)n(-c2nc(Nc3ccc(Cl)cc3)nc(-n3nc(C)cc3C)n2)n1	MTT	72 h	11 µM
COc1c(C)cnc(COc2ccc(NC(=O)Nc3cc(F)cc(F)c3)cc2)c1C	MTT	72 h	10.8 µM
CCn1c(-c2nnc(NC(=O)c3cc4c([nH]c5ccccc54)c(-c4ccc(OC)cc4)n3)s2)cc2ccccc21	MTT	72 h	19.9 µM
O=C(NC(=S)N1CCCCC1)c1ccc2ccccc2c1		48 h	9.12 µM
COc1ccnc(COc2ccc(NC(=O)Nc3cc(F)cc(F)c3)cc2)c1OC	MTT	72 h	25.7 µM
C=CC(=O)Nc1cccc(Nc2nc(Nc3ccc(OCCOC)cc3)ncc2F)c1			6.79 µM
c1ccc2cc(-c3nnc(NC4CCCCC4)[nH]3)ccc2c1		48 h	2.53 µM
CC[C@H](C)C(=O)O[C@H]1C[C@H](O)C=C2C=C[C@H](C)[C@H](CC[C@@H](O)C[C@@H](O)CC(=O)O)[C@H]21	SRB	72 h	1.57 mg/L
O=Cc1ccc(CO)o1	WST-1	48 h	83.1 µM
CC(=O)c1ccc(-c2cccc(NC(=O)CCc3cccc4c3B(O)OC4)c2)cc1	ATP luminescence	72 h	0.28 µM
CC1=C(O)C(=O)C=C2C1=CC=C1[C@@]2(C)CC[C@@]2(C)[C@@H]3C[C@](C)(C(=O)OCCCN4C(=O)C5C=CC=CC5C4=O)CC[C@]3(C)CC[C@]12C (stereo partly shown)	MTT	48 h	0.64 µM
O=C(NC(=S)NCCCNC(=S)NC(=O)c1ccc2ccccc2c1)c1ccc2ccccc2c1		48 h	1.23 µM
COc1cccc2c1C(=O)c1c(O)c3c(c(O)c1C2=O)C[C@@](O)(C(=O)CO)C[C@@H]3O[C@H]1C[C@H](N)[C@H](O)[C@H](C)O1	MTT		64 µM
COc1ccc(NC(=O)Nc2ccc(OCc3nccc(OC)c3OC)cc2)cc1	MTT	72 h	13.1 µM
COc1ccc(O)c(/C=N/c2nc(Oc3ccccc3)nn2-c2ccc(C(=O)O)cc2)c1	MTT		58.5 µM
CCCCCCCCCCONC(N)=O	imaging		> 600 µM
COc1c(C)cnc(COc2ccc(NC(=O)Nc3ccc(Cl)cc3)cc2)c1C	MTT	72 h	19.3 µM
CSc1nc(/N=C/c2cccc(O)c2)n(-c2ccc(C(=O)O)cc2)n1	MTT		70.1 µM
COc1cc(CNC(=O)CCCC/C=C/C(C)C)ccc1O	SRB		40.2 µM
COc1ccc(NC(=O)Nc2ccc(OCc3ncc(C)c(OC)c3C)cc2)cc1	MTT	72 h	> 100 µM
CC(=O)OCCOC(=O)[C@]1(C)CC[C@]2(C)CC[C@]3(C)C4=CC=C5C(=CC(=O)C(O)=C5C)[C@]4(C)CC[C@@]3(C)[C@@H]2C1	MTT	48 h	0.47 µM
O=c1c(O)c(-c2ccc(O)c(O)c2)oc2cc(O)cc(O)c12	WST-1	48 h	9.1 µM
CC(=O)Oc1ccc2c(CSC(C)=O)cc(=O)oc2c1	MTT	36 h	> 20 µM
